Test results published in publication PMC9073091 (RSC Advances, 2019).
Where no end group is shown, it is not given here.

Key:
[1] = Pharmacokinetic study after subcutaneous administration; format: in vivo, Sprague-Dawley rats
Summary of the method: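 Twelve Sprague-Dawley rats (6 female, 6 male; 200 ± 20 g) were housed SPF at 22 ± 2 °C on a 12 h light–dark cycle and fasted about 12 h. Each received a single subcutaneous dose of 10 mg kg−1. Orbital blood was taken into pre-acidified EDTA-K2 tubes at 0, 0.5, 1, 2, 3, 5, 10, 20, 30, 45 and 60 min and iced; plasma was spun and analysed by UHPLC-MS/MS (LLOQ 0.1 ng mL−1). Non-compartmental analysis; mean ± SD.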

Stability = format: in vitro ADME; conditions: rat
Summary of the method: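 Rat blood was spiked at 150 ng mL−1 to compare three stabilisation factors. Anticoagulant (EDTA-K2 or heparin sodium) was tested at 25 °C and 0 °C. Protease inhibitors (pepstatin A, aprotinin, cOmplete cocktail, AEBSF) were tested at 25 °C. Acidification with H2SO4 or HClO4 (0.1–0.3%) was tested at 25 °C and 0 °C. Samples were taken before and at 2, 5, 10, 20, 30 and 60 min, precipitated with organic solvent, centrifuged and analysed by UHPLC-MS/MS. Half-lives were calculated.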

[2] = Stability of SP in acidified rat plasma and blood; format: in vitro ADME
Summary of the method: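 Blood was acidified with 0.3% perchloric acid. Low- and high-level samples (five replicates each) were held as follows: whole blood at 0 °C for 1 h; […] for 1 h before processing; extracts at 25 °C for 1 h; reconstituted samples in the autosampler at 4 °C for 24 h; plasma at −70 °C for 60 days; and three freeze–thaw cycles (−70 °C to ambient). Read-out was accuracy as deviation from nominal, with acceptance within 15%.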

[3] = rats, subcutaneous 10 mg kg^−1, mean ± SD, n = 12

## GQTYTSG [SP, GQTYTSG]
[1]; rat, in vivo, sc, 10 mg/kg
  Tmax: 1.75 min
  half-life: < 10 min
[1]; [3]
  CL (apparent total plasma clearance): 17.9 ± 9.96 L/min
  Vz (total volume of distribution): 230 ± 118 L
Stability; half-life of SP in blood samples, blood acidified with 0.3% HClO4 (v/v), 0 °C
  half-life: > 350 min
Stability; half-life, 25 °C, in vitro
  half-life: < 10 min
Stability; whole blood, half-life of SP in blood samples, EDTA-K2 as anticoagulant, samples kept at 0 °C
  half-life: 11.5 ± 0.22 min
Stability; whole blood, half-life of SP in blood samples, blood acidified with 0.3% H2SO4 (v/v), 0 °C
  half-life: > 350 min
[2]; blood, blood stability (0 °C for 1 h), 0.5 ng mL^−1
  Accuracy (stability): 114.4%
[2]; blood, blood stability (0 °C for 1 h), 300 ng mL^−1
  Accuracy (stability): 104.1%
[2]; plasma, auto-sampler stability (4 °C for 24 h), 0.25 ng mL^−1
  Accuracy (stability): 110.0%
[2]; plasma, auto-sampler stability (4 °C for 24 h), 150 ng mL^−1
  Accuracy (stability): 106.7%
[2]; plasma, freeze–thaw stability (three cycles), 0.25 ng mL^−1
  Accuracy (stability): 106.4%
[2]; plasma, freeze–thaw stability (three cycles), 150 ng mL^−1
  Accuracy (stability): 94.7%
[2]; plasma, long-term stability (−70 °C for 60 days), 0.25 ng mL^−1
  Accuracy (stability): 96.1%
[2]; plasma, long-term stability (−70 °C for 60 days), 150 ng mL^−1
  Accuracy (stability): 94.0%
[2]; plasma, post-preparation stability (25 °C for 1 h), 0.25 ng mL^−1
  Accuracy (stability): 90.8%
[2]; plasma, post-preparation stability (25 °C for 1 h), 150 ng mL^−1
  Accuracy (stability): 105.3%
[2]; plasma, short-term stability (0 °C for 1 h), 0.25 ng mL^−1
  Accuracy (stability): 96.4%
[2]; plasma, short-term stability (0 °C for 1 h), 150 ng mL^−1
  Accuracy (stability): 96.0%
